From ChEMBL document CHEMBL2046324, “Synthesis and biological evaluation of 1-arylsulfonyl-5-(N-hydroxyacrylamide)indoles as potent histone deacetylase inhibitors with antitumor activity in vivo” (J Med Chem, 2012)
Converted amounts (≈) assume the structure as drawn.

Assays:
[1] = cells; format: functional, Hep 3B2; settings: Homo sapiens, Hep3B, 48 h
[2] = tested on: A549; experiment: Antitumor activity against human A549 cells xenografted in nude mouse assessed as time to end point at 100 mg/kg, po administered QD till end point; format: functional
[3] = tested on: A549; experiment: Antitumor activity against human A549 cells xenografted in po dosed nude mouse assessed as tumor growth delay administered QD till end point; format: functional, organism-based
[4] = Cmax in Sprague-Dawley rat at 20 mg/kg, po; format: ADME, organism-based; parameters: dose 20 mg/kg, route oral; settings: in vivo
Outline: (§1)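 Male Sprague-Dawley rats (250–350 g, 8–10 weeks), three per group. Single 2 mg/kg iv bolus into the jugular vein in PEG400/DMSO (80:20, v/v), or 20 mg/kg orally in 1% carboxymethyl cellulose plus 0.5% Tween 80. Plasma was assayed by LC-MS/MS (MRM) and analysed noncompartmentally.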

[5] = molecular target: CYP2E1 (Homo sapiens, UniProt P05181); experiment: Inhibition of CYP2E1 at 10 uM; format: ADME
CYP2E1, sequence (P05181 whole entry): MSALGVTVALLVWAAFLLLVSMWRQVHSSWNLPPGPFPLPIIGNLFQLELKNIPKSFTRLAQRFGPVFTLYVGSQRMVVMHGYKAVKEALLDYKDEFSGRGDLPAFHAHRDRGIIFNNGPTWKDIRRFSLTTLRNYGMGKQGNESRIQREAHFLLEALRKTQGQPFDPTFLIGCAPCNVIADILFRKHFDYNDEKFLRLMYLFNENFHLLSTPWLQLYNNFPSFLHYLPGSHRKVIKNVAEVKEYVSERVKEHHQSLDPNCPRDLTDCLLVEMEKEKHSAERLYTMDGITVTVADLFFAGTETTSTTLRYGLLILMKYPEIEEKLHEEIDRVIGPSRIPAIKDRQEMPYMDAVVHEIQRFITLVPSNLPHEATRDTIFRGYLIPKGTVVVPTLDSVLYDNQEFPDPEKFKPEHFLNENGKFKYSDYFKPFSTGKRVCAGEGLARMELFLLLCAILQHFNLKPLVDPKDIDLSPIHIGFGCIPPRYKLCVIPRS

[6] = tested on: Mus musculus; experiment: Toxicity in nude mouse bearing human A549 cells assessed as body weight change at 100 mg/kg, po QD; format: organism-based; parameters: dose 100 mg/kg, route oral; settings: in vivo
Outline: (§2)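 Nude mice bearing sc A549 xenografts were dosed po daily in 0.5% carboxymethyl cellulose at 10 mL/kg, scaled to body weight.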

[7] = Half life in Sprague-Dawley rat at 20 mg/kg, po; format: ADME, organism-based; parameters: dose 20 mg/kg, route oral; settings: in vivo
Outline: as §1

[8] = tested on: A549; experiment: Antitumor activity against human A549 cells xenografted in nude mouse assessed as tumor growth delay at 200 mg/kg, po administered QD till end point; format: functional
Outline: (§3)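 At about 65 mm³ they were randomized, seven per group, and dosed po daily at 10 mL/kg in 0.5% carboxymethyl cellulose until a 1000 mm³ end point. Volume was w²l/2. TTE came from linear regression of log volume; TGD = T − C and %TGD = (T − C)/C × 100.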

[9] = Solubility of the compound in EtOH after 24 hrs by HPLC analysis; format: physicochemical
[10] = tested on: MDA-MB-231; experiment: cells; format: functional; settings: Homo sapiens, MDA-MB-231, 48 h
[11] = molecular target: CYP2C9 (Homo sapiens, UniProt P11712); experiment: Inhibition of CYP2C9 at 10 uM; format: ADME
CYP2C9, sequence (P11712 whole entry): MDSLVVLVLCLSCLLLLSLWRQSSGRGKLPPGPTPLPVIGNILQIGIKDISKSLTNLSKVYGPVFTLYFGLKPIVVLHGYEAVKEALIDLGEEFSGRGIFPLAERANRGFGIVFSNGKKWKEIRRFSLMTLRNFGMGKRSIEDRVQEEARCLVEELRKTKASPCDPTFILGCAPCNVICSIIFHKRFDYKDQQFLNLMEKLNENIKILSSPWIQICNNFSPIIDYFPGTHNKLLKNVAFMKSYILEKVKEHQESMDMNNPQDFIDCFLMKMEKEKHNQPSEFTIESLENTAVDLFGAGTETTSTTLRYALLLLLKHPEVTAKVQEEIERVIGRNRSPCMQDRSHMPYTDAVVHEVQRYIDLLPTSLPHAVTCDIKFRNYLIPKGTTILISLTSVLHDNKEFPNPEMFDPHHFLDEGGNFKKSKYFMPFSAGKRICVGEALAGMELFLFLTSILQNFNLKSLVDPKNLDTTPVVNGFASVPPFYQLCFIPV

[12] = Solubility of the compound in water after 24 hrs by HPLC analysis; format: physicochemical
[13] = molecular target: T1, Tubulin (Homo sapiens) (UniProt P68371+Q9H4B7+P0DPH7+P68366+Q13509+Q71U36+P04350+Q3ZCM7+P07437+P68363+Q9BQE3+Q6PEY2+Q13885+Q9BVA1+Q9BUF5); experiment: Inhibition of HDAC in human A549 cells assessed as tubulin acetylation after 48 hrs by Western blot analysis
[14] = Oral bioavailability in Sprague-Dawley rat at 20 mg/kg; format: ADME, organism-based; settings: in vivo
Outline: as §1

[15] = tested on: A549; experiment: Antitumor activity against human A549 cells xenografted in nude mouse assessed as tumor growth inhibition at 100 mg/kg, po administered QD till end point; format: functional; settings: read-out: GI
Outline: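 A549 sc xenografts in female nude mice, seven per group, dosed po daily in 0.5% carboxymethyl cellulose (10 mL/kg) to a 1000 mm³ end point. Tumor volume was w²l/2. TGI was expressed as % T/C of tumor volumes, treated versus control, and compared with control by P value at the indicated days.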

[16] = tested on: A549; experiment: Antitumor activity against human A549 cells xenografted in nude mouse assessed as tumor growth delay at 100 mg/kg, po administered QD till end point; format: functional
[17] = AUC (0 to infinity) in Sprague-Dawley rat at 2 mg/kg, iv; format: ADME, organism-based; parameters: dose 2 mg/kg, route intravenous, time infinity; settings: plasma
Outline: as §1

[18] = tested on: A549; experiment: Antitumor activity against human A549 cells xenografted in nude mouse assessed as tumor growth inhibition at 200 mg/kg, po administered QD till end point; format: functional; settings: read-out: GI
[19] = molecular target: T1, Tubulin (Homo sapiens); experiment: Inhibition of HDAC in human PC3 cells assessed as tubulin acetylation after 48 hrs by Western blot analysis; settings: PC-3
[20] = Half life in Sprague-Dawley rat at 2 mg/kg, iv; format: ADME, organism-based; parameters: dose 2 mg/kg, route intravenous; settings: in vivo
Outline: as §1

[21] = AUC (0 to infinity) in Sprague-Dawley rat at 20 mg/kg, po; format: ADME, organism-based; parameters: time infinity, dose 20 mg/kg, route oral; settings: plasma
Outline: as §1

[22] = tested on: A549; experiment: Growth inhibition of human A549 cells after 48 hrs by SRB assay; format: functional; settings: Homo sapiens, A549, 48 h
Outline: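 A549 cells were grown in RPMI 1640 with 10% FBS and 2 mM glutamine at 37 °C in 5% CO₂, then seeded in medium with 5% FBS. A 24 h TCA-fixed plate gave T₀. Cells were exposed to compound or DMSO for 48 h, fixed with 10% TCA and stained with 0.4% SRB; bound dye was solubilized in 10 mM Tris and read at 515 nm. GI₅₀ was the concentration halving net protein increase. At least three independent experiments.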

[23] = molecular target: CYP2C19 (Homo sapiens, UniProt P33261); experiment: Inhibition of CYP2C19 at 10 uM; format: ADME
CYP2C19, sequence (P33261 whole entry): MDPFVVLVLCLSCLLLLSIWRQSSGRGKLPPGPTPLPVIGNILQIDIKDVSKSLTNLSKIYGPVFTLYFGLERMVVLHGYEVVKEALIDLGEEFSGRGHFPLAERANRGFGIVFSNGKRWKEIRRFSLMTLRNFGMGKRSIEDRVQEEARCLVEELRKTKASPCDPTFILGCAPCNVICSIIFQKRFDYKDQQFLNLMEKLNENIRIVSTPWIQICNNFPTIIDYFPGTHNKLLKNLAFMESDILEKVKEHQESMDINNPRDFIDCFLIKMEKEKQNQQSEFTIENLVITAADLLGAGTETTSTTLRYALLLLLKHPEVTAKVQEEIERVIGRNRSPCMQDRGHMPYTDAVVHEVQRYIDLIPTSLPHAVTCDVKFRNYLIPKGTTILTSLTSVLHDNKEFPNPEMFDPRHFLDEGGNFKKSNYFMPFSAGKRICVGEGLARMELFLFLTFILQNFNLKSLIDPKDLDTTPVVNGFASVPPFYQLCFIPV

[24] = molecular target: T2, CYP2C8 (Homo sapiens, UniProt P10632); experiment: Inhibition of CYP2C8 at 10 uM; format: ADME
T2 sequence (P10632 whole entry): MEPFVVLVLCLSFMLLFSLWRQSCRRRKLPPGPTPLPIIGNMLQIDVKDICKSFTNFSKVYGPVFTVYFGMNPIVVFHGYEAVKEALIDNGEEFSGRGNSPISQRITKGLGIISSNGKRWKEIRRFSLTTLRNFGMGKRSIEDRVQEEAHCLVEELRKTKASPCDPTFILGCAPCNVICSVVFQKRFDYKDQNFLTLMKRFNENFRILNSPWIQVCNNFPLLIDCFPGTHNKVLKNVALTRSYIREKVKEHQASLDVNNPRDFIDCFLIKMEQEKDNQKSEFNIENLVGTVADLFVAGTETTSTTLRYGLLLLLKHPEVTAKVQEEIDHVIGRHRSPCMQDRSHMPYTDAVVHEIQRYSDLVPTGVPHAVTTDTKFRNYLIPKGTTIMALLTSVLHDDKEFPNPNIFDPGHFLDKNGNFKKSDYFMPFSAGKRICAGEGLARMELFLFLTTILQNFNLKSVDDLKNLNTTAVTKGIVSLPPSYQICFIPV

[25] = Volume of distribution at steady state in Sprague-Dawley rat at 2 mg/kg, iv; format: ADME, organism-based; parameters: dose 2 mg/kg, route intravenous; settings: in vivo, read-out: Vdss
Outline: as §1

[26] = tested on: PC-3; experiment: cells; format: functional; settings: Homo sapiens, PC-3, 48 h
[27] = molecular target: CYP3A4 (Homo sapiens, UniProt P08684); experiment: Inhibition of CYP3A4 at 10 uM; format: ADME
CYP3A4, sequence (P08684 whole entry): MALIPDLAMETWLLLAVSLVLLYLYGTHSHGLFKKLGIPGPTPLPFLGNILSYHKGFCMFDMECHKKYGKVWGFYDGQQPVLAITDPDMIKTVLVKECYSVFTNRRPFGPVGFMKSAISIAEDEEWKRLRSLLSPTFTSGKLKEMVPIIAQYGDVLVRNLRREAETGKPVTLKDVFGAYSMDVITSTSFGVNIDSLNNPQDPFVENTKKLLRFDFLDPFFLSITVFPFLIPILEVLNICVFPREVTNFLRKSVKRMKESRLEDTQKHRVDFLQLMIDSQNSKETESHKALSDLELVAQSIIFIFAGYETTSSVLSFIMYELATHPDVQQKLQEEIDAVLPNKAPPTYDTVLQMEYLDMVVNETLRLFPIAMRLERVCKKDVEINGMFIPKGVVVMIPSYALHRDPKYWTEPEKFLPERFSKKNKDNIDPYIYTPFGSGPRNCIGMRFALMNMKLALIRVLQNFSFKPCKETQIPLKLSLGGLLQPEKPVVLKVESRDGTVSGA

[28] = tested on: A549; experiment: Antitumor activity against human A549 cells xenografted in nude mouse assessed as time to end point at 200 mg/kg, po administered QD till end point; format: functional
Outline: as §3

[29] = Clearance in Sprague-Dawley rat at 2 mg/kg, iv; format: ADME, organism-based; parameters: dose 2 mg/kg, route intravenous; settings: in vivo
Outline: as §1

[30] = tested on: Mus musculus; experiment: Toxicity in nude mouse bearing human A549 cells assessed as adverse effects at 100 mg/kg, po QD; format: organism-based; parameters: dose 100 mg/kg, route oral; settings: in vivo
[31] = molecular target: T3, CYP1A2 (Homo sapiens, UniProt P05177); experiment: Inhibition of CYP1A2 at 10 uM; format: ADME
T3 sequence (P05177 whole entry): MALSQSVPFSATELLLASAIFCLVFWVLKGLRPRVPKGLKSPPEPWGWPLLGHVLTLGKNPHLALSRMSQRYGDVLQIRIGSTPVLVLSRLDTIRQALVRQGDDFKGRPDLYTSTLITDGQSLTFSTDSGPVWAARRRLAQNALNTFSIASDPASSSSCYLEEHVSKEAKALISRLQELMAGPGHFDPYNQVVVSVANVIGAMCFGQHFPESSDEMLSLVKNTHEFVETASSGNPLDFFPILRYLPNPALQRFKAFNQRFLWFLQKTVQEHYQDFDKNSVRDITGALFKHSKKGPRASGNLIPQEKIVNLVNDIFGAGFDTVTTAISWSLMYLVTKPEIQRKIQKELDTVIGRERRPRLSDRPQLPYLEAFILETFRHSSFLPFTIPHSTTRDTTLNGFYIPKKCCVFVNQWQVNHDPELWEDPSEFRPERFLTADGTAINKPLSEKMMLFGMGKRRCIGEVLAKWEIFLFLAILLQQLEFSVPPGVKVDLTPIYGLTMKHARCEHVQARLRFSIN

[32] = molecular target: CYP2D6 (Homo sapiens, UniProt P10635); experiment: Inhibition of CYP2D6 at 10 uM; format: ADME
CYP2D6, sequence (P10635 whole entry): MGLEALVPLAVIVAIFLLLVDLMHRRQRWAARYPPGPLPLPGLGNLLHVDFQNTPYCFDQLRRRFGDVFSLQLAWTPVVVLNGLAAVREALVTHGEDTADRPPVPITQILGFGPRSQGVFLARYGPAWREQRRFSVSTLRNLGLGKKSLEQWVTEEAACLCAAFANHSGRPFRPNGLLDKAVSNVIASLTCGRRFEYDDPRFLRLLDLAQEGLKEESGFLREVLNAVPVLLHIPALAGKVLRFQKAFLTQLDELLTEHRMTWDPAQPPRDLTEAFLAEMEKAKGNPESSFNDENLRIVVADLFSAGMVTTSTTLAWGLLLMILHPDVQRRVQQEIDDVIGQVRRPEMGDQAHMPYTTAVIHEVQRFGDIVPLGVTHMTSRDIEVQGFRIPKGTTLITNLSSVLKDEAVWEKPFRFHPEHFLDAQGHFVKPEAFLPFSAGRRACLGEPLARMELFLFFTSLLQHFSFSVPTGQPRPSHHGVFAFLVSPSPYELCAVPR

[33] = tested on: Mus musculus; experiment: Toxicity in nude mouse bearing human A549 cells assessed as adverse effects at 200 mg/kg, po QD; format: organism-based; parameters: dose 200 mg/kg, route oral; settings: in vivo
[34] = tested on: Mus musculus; experiment: Toxicity in nude mouse bearing human A549 cells assessed as body weight change at 200 mg/kg, po QD; format: organism-based; parameters: dose 200 mg/kg, route oral; settings: in vivo
Outline: as §2

[35] = Tmax in Sprague-Dawley rat at 20 mg/kg, po; format: ADME, organism-based; parameters: dose 20 mg/kg, route oral; settings: in vivo
Outline: as §1

Cmax [4]: 217 ng/mL
inhibition at 10 µM [5]: 22%
half-life [7]: 5.5 h
solubility at 24 h [9]: 939 µg/mL (≈ 2740 µM)
GI50 [10]: 480 nM
inhibition at 10 µM [11]: 22%
solubility at 24 h [12]: < 1 µg/mL
inhibition [13]: Dose-dependent effect
bioavailability [14]: 10%
AUC(0-inf) [17]: 927 ng·h/mL
inhibition [19]: Dose-dependent effect
half-life [20]: 2.6 h
AUC(0-inf) [21]: 916 ng·h/mL
GI50 [22]: 1020 nM
inhibition at 10 µM [23]: 78%
inhibition at 10 µM [24]: 78%
Vd [25]: 2.1 L/kg
GI50 [26]: 620 nM
inhibition at 10 µM [27]: 65%
clearance [29]: 35.5 mL/min/kg
inhibition at 10 µM [31]: 51%
inhibition at 10 µM [32]: 31%
Tmax [35]: 1.7 h
Compound: O=C(/C=C/c1ccc2c(ccn2S(=O)(=O)c2ccccc2)c1)NO
GI50 [1]: 410 nM
Time [2]: 36.2 days
Activity [3]: Dose-dependent effect
Activity [6]: Non-toxic
Activity [8]: 47%
inhibition in vivo at 100 mg/kg [15]: 15%
Activity [16]: 34%
inhibition in vivo at 200 mg/kg [18]: 32.1%
Time [28]: 39.8 days
Activity [30]: Non-toxic
Activity [33]: Non-toxic
Activity [34]: Non-toxic
